Active and inactive are the calls of the source. The calls are words filed in the database; no cut-off is given here.
Experiments:
Type in all cases: functional
[1] = test system: SR; test: Antiproliferative activity against human SR cells assessed as growth inhibition at 10 uM relative to control; settings: read-out: GI
Procedure, shortened: (§1)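 NCI 60 human tumour cell line panel screen. Compounds tested at a single dose and growth inhibition (%) determined for each line.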

[2] = test system: CCRF-CEM; test: Antiproliferative activity against human CCRF-CEM cells assessed as growth inhibition at 10 uM relative to control; settings: read-out: GI
Procedure, shortened: (§2)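 Single-dose screen run by the US National Cancer Institute across its 60-human tumour cell line panel. Each compound was tested at one concentration. Percent growth inhibition was recorded for each cell line.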

[3] = test system: HL-60(TB); test: Antiproliferative activity against human HL-60(TB) cells assessed as growth inhibition at 10 uM relative to control; settings: read-out: GI
[4] = test system: K562; test: Antiproliferative activity against human K562 cells assessed as growth inhibition at 10 uM relative to control; settings: read-out: GI; procedure, shortened: as §2
[5] = test system: MOLT-4; test: Antiproliferative activity against human MOLT-4 cells assessed as growth inhibition at 10 uM relative to control; settings: read-out: GI; procedure, shortened: as §2
[6] = test system: A549; test: Antiproliferative activity against human A549 cells assessed as growth inhibition at 10 uM relative to control; settings: read-out: GI; procedure, shortened: as §2
[7] = test system: EKVX; test: Antiproliferative activity against human EKVX cells assessed as growth inhibition at 10 uM relative to control; settings: read-out: GI; procedure, shortened: as §2
[8] = test system: HOP-62; test: Antiproliferative activity against human HOP-62 cells assessed as growth inhibition at 10 uM relative to control; settings: read-out: GI; procedure, shortened: as §2
[9] = test system: NCI-H23; test: Antiproliferative activity against human NCI-H23 cells assessed as growth inhibition at 10 uM relative to control; settings: read-out: GI; procedure, shortened: as §2
[10] = test system: NCI-H522; test: Antiproliferative activity against human NCI-H522 cells assessed as growth inhibition at 10 uM relative to control; settings: read-out: GI; procedure, shortened: as §2
[11] = test system: COLO 205; test: Antiproliferative activity against human COLO 205 cells assessed as growth inhibition at 10 uM relative to control; settings: read-out: GI; procedure, shortened: as §2
[12] = test system: KM12; test: Antiproliferative activity against human KM12 cells assessed as growth inhibition at 10 uM relative to control; settings: read-out: GI; procedure, shortened: as §2
[13] = test system: SW-620; test: Antiproliferative activity against human SW-620 cells assessed as growth inhibition at 10 uM relative to control; settings: read-out: GI; procedure, shortened: as §1
[14] = test system: SF-295; test: Antiproliferative activity against human SF-295 cells assessed as growth inhibition at 10 uM relative to control; settings: read-out: GI; procedure, shortened: as §2
[15] = test system: SF-539; test: Antiproliferative activity against human SF-539 cells assessed as growth inhibition at 10 uM relative to control; settings: read-out: GI; procedure, shortened: as §2
[16] = test system: SNB-75; test: Antiproliferative activity against human SNB-75 cells assessed as growth inhibition at 10 uM relative to control; settings: read-out: GI; procedure, shortened: as §1
[17] = test system: U-251; test: Antiproliferative activity against human U251 cells assessed as growth inhibition at 10 uM relative to control; settings: read-out: GI; procedure, shortened: as §1
[18] = test system: Malme-3M; test: Antiproliferative activity against human Malme-3M cells assessed as growth inhibition at 10 uM relative to control; settings: read-out: GI; procedure, shortened: as §2
[19] = test system: M14; test: Antiproliferative activity against human M14 cells assessed as growth inhibition at 10 uM relative to control; settings: read-out: GI; procedure, shortened: as §2
[20] = test system: SK-MEL-28; test: Antiproliferative activity against human SK-MEL-28 cells assessed as growth inhibition at 10 uM relative to control; settings: read-out: GI; procedure, shortened: as §1
[21] = test system: SK-MEL-5; test: Antiproliferative activity against human SK-MEL-5 cells assessed as growth inhibition at 10 uM relative to control; settings: read-out: GI; procedure, shortened: as §1
[22] = test system: UACC-62; test: Antiproliferative activity against human UACC-62 cells assessed as growth inhibition at 10 uM relative to control; settings: read-out: GI; procedure, shortened: as §1
[23] = test system: IGROV-1; test: Antiproliferative activity against human IGROV-1 cells assessed as growth inhibition at 10 uM relative to control; settings: read-out: GI; procedure, shortened: as §2
[24] = test system: OVCAR-3; test: Antiproliferative activity against human OVCAR-3 cells assessed as growth inhibition at 10 uM relative to control; settings: read-out: GI; procedure, shortened: as §2
[25] = test system: NCI/ADR-RES; test: Antiproliferative activity against human NCI/ADR-RES cells assessed as growth inhibition at 10 uM relative to control; settings: read-out: GI; procedure, shortened: as §2
[26] = test system: SK-OV-3; test: Antiproliferative activity against human SK-OV-3 cells assessed as growth inhibition at 10 uM relative to control; settings: read-out: GI; procedure, shortened: as §1
[27] = test system: 786-0; test: Antiproliferative activity against human 786-0 cells assessed as growth inhibition at 10 uM relative to control; settings: read-out: GI; procedure, shortened: as §2
[28] = test system: A498; test: Antiproliferative activity against human A498 cells assessed as growth inhibition at 10 uM relative to control; settings: read-out: GI; procedure, shortened: as §2
[29] = test system: CAKI-1; test: Antiproliferative activity against human CAKI-1 cells assessed as growth inhibition at 10 uM relative to control; settings: read-out: GI; procedure, shortened: as §2
[30] = test system: SN12C; test: Antiproliferative activity against human SN12C cells assessed as growth inhibition at 10 uM relative to control; settings: read-out: GI; procedure, shortened: as §1
[31] = test system: TK-10; test: Antiproliferative activity against human TK-10 cells assessed as growth inhibition at 10 uM relative to control; settings: read-out: GI; procedure, shortened: as §1
[32] = test system: UO-31; test: Antiproliferative activity against human UO-31 cells assessed as growth inhibition at 10 uM relative to control; settings: read-out: GI; procedure, shortened: as §1
[33] = test system: PC-3; test: Antiproliferative activity against human PC-3 cells assessed as growth inhibition at 10 uM relative to control; settings: read-out: GI; procedure, shortened: as §2
[34] = test system: DU-145; test: Antiproliferative activity against human DU-145 cells assessed as growth inhibition at 10 uM relative to control; settings: read-out: GI; procedure, shortened: as §2
[35] = test system: MDA-MB-231; test: Antiproliferative activity against human MDA-MB-231 cells assessed as growth inhibition at 10 uM relative to control; settings: read-out: GI; procedure, shortened: as §2
[36] = test system: BT-549; test: Antiproliferative activity against human BT-549 cells assessed as growth inhibition at 10 uM relative to control; procedure, shortened: as §2
[37] = test system: T47D; test: Antiproliferative activity against human T47D cells assessed as growth inhibition at 10 uM relative to control; settings: read-out: GI; procedure, shortened: as §1
[38] = test system: MDA-MB-468; test: Antiproliferative activity against human MDA-MB-468 cells assessed as growth inhibition at 10 uM relative to control; settings: read-out: GI; procedure, shortened: as §2
[39] = test system: OVCAR-8; test: Antiproliferative activity against human OVCAR-8 cells assessed as growth inhibition at 10 uM relative to control; settings: read-out: GI; procedure, shortened: as §2
[40] = test system: Leukemia cell; test: Antiproliferative activity against human leukemia cells
[41] = Antiproliferative activity against human Non-small cell lung cancer cells; settings: Non-small cell lung cancer cell line
[42] = Antiproliferative activity against human colon cancer cells; settings: Colon cancer cell line
[43] = Antiproliferative activity against human Melanoma cells; settings: Melanoma cell line
[44] = Antiproliferative activity against human ovarian cancer cells; settings: Ovarian cancer cell line
[45] = Antiproliferative activity against human renal cancer cells; settings: Renal cancer cell line
[46] = Antiproliferative activity against human prostate cancer cells; settings: Prostate tumor cell line
[47] = Antiproliferative activity against human breast cancer cells; settings: Breast cancer cell line
[48] = read-out: LC50 (the source's name)

## C/C(=C(/c1ccccc1)c1ccc(OCC(O)CNCCN2CCOCC2)cc1)c1ccccc1 (stereo not drawn)
[1]
  inhibition of growth at 10 µM: 99.3%
[2]
  inhibition of growth at 10 µM: 43.5%
[3]
  inhibition of growth at 10 µM: 71%
[4]
  inhibition of growth at 10 µM: 97.6%
[5]
  inhibition of growth at 10 µM: 59%
[6]
  inhibition of growth at 10 µM: 29.2%
[7]
  inhibition of growth at 10 µM: 17.2%
[8]
  inhibition of growth at 10 µM: 25.1%
[9]
  inhibition of growth at 10 µM: 16.8%
[10]
  inhibition of growth at 10 µM: 55.5%
[11]
  inhibition of growth at 10 µM: -64.5%
[12]
  inhibition of growth at 10 µM: 45.7%
[13]
  inhibition of growth at 10 µM: 51%
[14]
  inhibition of growth at 10 µM: 28.8%
[15]
  inhibition of growth at 10 µM: 27.2%
[16]
  inhibition of growth at 10 µM: 34.2%
[17]
  inhibition of growth at 10 µM: 67.4%
[18]
  inhibition of growth at 10 µM: -71.7%
[19]
  inhibition of growth at 10 µM: 7.31%
[20]
  inhibition of growth at 10 µM: -86.2%
[21]
  inhibition of growth at 10 µM: 71%
[22]
  inhibition of growth at 10 µM: 37.3%
[23]
  inhibition of growth at 10 µM: 36.6%
[24]
  inhibition of growth at 10 µM: 22.1%
[25]
  inhibition of growth at 10 µM: 19.8%
[26]
  inhibition of growth at 10 µM: 4.57%
[27]
  inhibition of growth at 10 µM: 2.44%
[28]
  inhibition of growth at 10 µM: 20.1%
[29]
  inhibition of growth at 10 µM: 32.1%
[30]
  inhibition of growth at 10 µM: 23.9%
[31]
  inhibition of growth at 10 µM: 26.5%
[32]
  inhibition of growth at 10 µM: 30.8%
[33]
  inhibition of growth at 10 µM: 34.5%
[34]
  inhibition of growth at 10 µM: 32.2%
[35]
  inhibition of growth at 10 µM: 70.6%
[36]
  growth inhibition (GI): inactive
[37]
  inhibition of growth at 10 µM: 10.7%
[38]
  inhibition of growth at 10 µM: 46.9%
[39]
  inhibition of growth at 10 µM: 21.8%
[40]
  GI50: 2.19 µM
  LC50 (concentration killing 50% of cells): 23.9 µM
  TGI: 5.8 µM
[41]
  GI50: 4.19 µM
  TGI: 12.2 µM
[41]; [48]
  CC50: 36.3 µM
[42]
  GI50: 2.06 µM
  LC50: 13.8 µM
  TGI: 5.51 µM
[43]
  GI50: 1.87 µM
  LC50: 8.55 µM
  TGI: 3.74 µM
[44]
  GI50: 5.2 µM
  TGI: 16.3 µM
[44]; [48]
  CC50: 45.8 µM
[45]
  GI50: 2.4 µM
  TGI: 7.75 µM
[45]; [48]
  CC50: 22 µM
[46]
  GI50: 3.57 µM
  TGI: 13 µM
[46]; [48]
  CC50: 38.5 µM
[47]
  GI50: 3.69 µM
  TGI: 9.08 µM
[47]; [48]
  CC50: 29.1 µM
